An excerpt weighted towards active compounds, which were near 6.7% of everything screened.
CHOP inh – CHOP inhibition in unfolded protein response. CHO-K1 CHOP-promoter luciferase, tunicamycin-induced, 15-18 h. inhibition, % at 10 µM. actives 3.8% (n = 220,000);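 active = compounds that reduced the stress-induced luciferase reporter signal by more than about 70% of percent inhibition, limit read from the data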;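 note: 0% = tunicamycin plus vehicle and 100% = wells without tunicamycin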
Beta apoptosis – beta cell apoptosis inhibition. INS-1E cytokine-induced death, ATP luminescence, 48 h; percent of positive-control rescue, neutral wells zero. protection from apoptosis, % (test concentration not listed). actives 0.8% (n = 300,000). AID 435005;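 active = Every replicate reaches about 75%, or at least half do and their mean reaches it too, limit read from the data; inconclusive = At least half of replicates reach the limit but their mean does not; inactive = Under half of replicates reach the limit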;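 note: 0% = cytokine-treated negative control wells and 100% = positive control rescue; higher means more ATP so stronger rescue from cytokine killing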
CSC inhib – blocks cancer stem cells; inhibition, % at 7.5 µM; cancer stem cell-like cells viability, luminescence; actives 1.1% (n = 300,000); in the data active = inhibition above about 75%; inconclusive = no clear call, values can overlap the other calls; tested in HMLE shEcad cells
GRIN3A LBD mod – modulators (binders) of human NR3A ligand-binding domain. NR3A LBD differential scanning fluorimetry, Tm shift; 0% = protein alone, 100% = glycine-bound protein. Tm shift relative to glycine control, % at 25 µM. actives 2.5% (n = 340,000);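 active = melting temperature shift of at least 10% of the positive control shift, at one fixed dose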
T cruzi inh – blocks replication of Trypanosoma cruzi. actives 1.4% (n = 300,000). inhibition, % (concentration not given with the values). T. cruzi beta-gal in NIH3T3, luminescence, 90 h. AID 1885;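 active = mean inhibition across valid replicates above about 55%, limit read from the data; inconclusive = mean below that limit but half or more replicates reach it; inactive = mean below it, under half of replicates reach it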;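 note: signal also drops with host cell toxicity which is not excluded here; 0% = plate median of DMSO wells and 100% = zero luminescence signal; higher percent means less beta-gal luminescence so fewer parasites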
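System: mouse NIH/3T3 fibroblasts infected with β-gal-expressing T. cruzi Tulahuen C4 / Input: NIH/3T3 cells, 5,000 per well / Buffer or medium: Low-serum DMEM with 2% FBS / Probe or stimulus: 5000 reporter trypomastigotes per well / Schedule: ≥90 h infection period, 3 h prior cell attachment / Measured by: GalScreen luminescence, 60 min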
PREPL inhibitor – inhibitors of human prolyl oligopeptidase-like enzyme PREPL; recombinant PREPL, fluorescence polarization activity-based probe; inhibition, % at 5.96 µM; actives 0.68% (n = 320,000); AID 2751; in the data active = inhibition above about 43%;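 note: 0% = enzyme with DMSO and 100% = wells lacking enzyme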
Target sequence (Q4J6C6 whole entry, looked up): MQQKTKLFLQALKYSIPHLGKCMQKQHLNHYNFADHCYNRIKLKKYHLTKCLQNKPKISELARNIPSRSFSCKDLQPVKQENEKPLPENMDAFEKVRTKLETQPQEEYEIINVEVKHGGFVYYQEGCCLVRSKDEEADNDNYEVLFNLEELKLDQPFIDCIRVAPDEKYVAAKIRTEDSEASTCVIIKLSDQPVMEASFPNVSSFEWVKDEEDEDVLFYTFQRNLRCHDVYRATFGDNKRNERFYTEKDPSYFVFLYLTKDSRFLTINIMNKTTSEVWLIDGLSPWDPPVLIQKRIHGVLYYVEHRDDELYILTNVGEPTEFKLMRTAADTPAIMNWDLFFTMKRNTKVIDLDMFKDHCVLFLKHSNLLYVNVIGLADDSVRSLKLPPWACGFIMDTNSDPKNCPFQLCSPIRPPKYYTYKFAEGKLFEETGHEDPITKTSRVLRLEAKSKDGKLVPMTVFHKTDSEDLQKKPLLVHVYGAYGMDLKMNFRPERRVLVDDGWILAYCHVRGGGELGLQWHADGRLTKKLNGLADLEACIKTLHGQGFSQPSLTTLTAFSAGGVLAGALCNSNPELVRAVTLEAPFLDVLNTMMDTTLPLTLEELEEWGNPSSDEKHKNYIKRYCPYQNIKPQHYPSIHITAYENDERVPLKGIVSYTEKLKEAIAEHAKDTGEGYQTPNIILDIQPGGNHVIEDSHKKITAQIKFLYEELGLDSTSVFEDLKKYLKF
The depositor's hits bear a star; ? = inconclusive; / = no result shown.

SMILES	CHOP inh	Beta apoptosis	CSC inhib	GRIN3A LBD mod	T cruzi inh	PREPL inhibitor
O=C(COc1ccc2ccccc2c1)Nc1nnc(-c2ccco2)s1	72*	1	1	5	1	1
Cn1c(=O)c(C(=O)COC(=O)c2cc(-c3ccco3)nc3ccccc23)c(N)n(CC2CC2)c1=O	35	2	9	/	17	-41
COc1ccc(OC)c2[nH]c(=O)c(CCNS(=O)(=O)c3ccc(F)cc3)cc12	/	-9	-6	1	22	1
N/C(=N\OC(=O)/C=C/c1ccccc1)c1cccnc1	6	-5	11	20*	-12	2
CS(=O)(=O)c1ccc(-n2nnc3ccccc32)c([N+](=O)[O-])c1	/	/	2	-2	-4	3
CCOC(=O)c1c(C)n(C)c2cc(-c3ccc(F)cc3)c(O)cc12	79*	-1	1	2	17	-16
CN1CCN(c2nc3ccccc3nc2C(C#N)C(=O)OC2CCCCC2)CC1 (centres undefined)	72*	27	4	1	42	12
CC(C)c1ccc(NC(=O)NN2CCOCC2)cc1	-30	-3	-1	-1	-2	2
COc1cccc(-c2sc3ccc(OC)cc3c2C#CC2(O)CCCCC2)c1	/	-14	105*	-10	/	5
CCOc1ccccc1N1CCN(C(=O)Nc2ccc(Cl)c(Cl)c2)CC1	31	-1	11	/	33	12
CC1(c2ccc3ccccc3c2)NC(=O)N(CC(=O)N2CCCC(C(F)(F)F)C2)C1=O (centres undefined)	/	-6	/	-1	/	7
O=C1CC(c2ccc(F)cc2)CC(O)=C1C=NCCN1CCNCC1 (centres undefined)	-9	-3	/	3	5	7
Cc1ccc(N=C2NC(=O)/C(=C/C=C/c3ccco3)S2)cc1	32	-2	20	2	-7	21
COc1ccc(C)cc1NC(=O)CSc1nnc2ccc(-c3ccncc3)nn12	/	-2	-3	/	-5	-7
Cc1ccc(-n2c(SCC(=O)NCc3ccco3)nc3c(sc4ccccc43)c2=O)cc1	-37	7	/	10*	18	-11
Fc1ccc2nc(Nc3nc4c(F)cccc4s3)sc2c1	66	50	-6	23*	-5	15
CCCCOc1ccc(C(=O)Oc2cccnc2)cc1	/	1	1	-1	-9	43
COc1ccc(NC(=O)CN(C)C(=O)c2oc3c(ccc4ccccc43)c2C)cc1	/	3	/	-10	/	1
Cc1ccc(Cn2ccc(-c3cnc(-c4ccccc4)s3)n2)cc1	87*	-7	-5	-11	17	-38
COc1ccc(NC(=S)N(Cc2ccc(C(=O)O)cc2)Cc2ccc(OC)c(OC)c2)cc1	9	-6	-9	2	-13	18
Cc1ccc2c(c1)N(CC(=O)N1CCCCC1c1cccnc1)C(=O)CO2 (centres undefined)	13	-3	3	-1	61*	14
Cc1ccc(NC2CCCN(C(=O)CCc3ccncc3)C2)cc1C (centres undefined)	/	-2	4	0	63*	/
O=C(Nc1ccccc1O)c1ccc(NS(=O)(=O)c2cccc3cccnc23)cc1	-8	-4	?	20*	-16	-2
O=C(NNC(=O)c1cc(-c2ccncc2)nc2ccccc12)Nc1ccc(F)cc1	/	2	1	-5	-15	-11
Cc1ccc2[nH]c(=O)c(CN(Cc3ccc4c(c3)OCO4)Cc3nnnn3Cc3ccco3)cc2c1	10	3	6	-1	49	-2
SMILES	CHOP inh	Beta apoptosis	CSC inhib	GRIN3A LBD mod	T cruzi inh	PREPL inhibitor
O=C(c1cccs1)N1CCN(c2ncc(C(F)(F)F)cc2Cl)CC1	/	-3	-7	11*	14	12
CC(=O)Oc1ccccc1C(=O)NC(C)CCc1ccccc1 (centres undefined)	/	-2	16	1	-10	12
CN=C1CC(C)(C)CC(=O)/C1=C(/O)CCCN1C(=O)c2ccccc2C1=O	-5	4	-13	3	9	1
CCOC(=O)c1c(-c2ccc(C)o2)csc1NC(=O)CSc1nnnn1-c1ccccc1	-14	-2	2	2	60*	-11
CCOc1ccc(-c2c(C(=O)N/N=C/c3c[nH]c4ccccc34)nnn2-c2nonc2N)cc1	/	5	-10	32*	14	17
O=S(=O)(c1ccccc1)n1ccc(-c2cnc(-c3ccccc3)s2)n1	20	3	18	-4	16	8
Cc1cccc(NC(=O)Nc2ccc(C)cc2Br)c1	90*	7	-6	-9	12	7
CCOc1ccc(-n2c(N)c(-c3nc4ccccc4[nH]3)sc2=S)cc1	81*	-12	-3	-1	-2	2
CCc1ccc2c(Cl)c(C(=O)N/N=C/c3c[nH]c4ccccc34)sc2c1	71*	/	62	24*	12	16
O=[N+]([O-])c1ccc(S(=O)(=O)NCC(c2ccco2)N2CCc3ccccc3C2)cc1 (centres undefined)	/	-4	0	-7	61*	2
CC(C)c1ccc(C(C)NC(=S)NC2CCCCC2)cc1 (centres undefined)	/	17	-12	-1	27	/
COc1ccc2cc3cc(C(=O)NCCN4CCN(Cc5ccccc5)CC4)oc3nc2c1	21	3	-2	1	64*	-28
O=c1c2cc(N3CCOCC3)ccc2[nH]c(=S)n1Cc1cccc(Cl)c1	46	2	-4	31*	18	32
O=C(Nc1ccc(OCc2ccccc2)cc1)c1cccc([N+](=O)[O-])c1	41	6	30	27*	12	3
CCCOc1ccc(-c2nn(-c3ccccc3)cc2/C=C2\SC(N)=NC2=O)cc1C	-10	2	34	16*	56*	-3
CCOC(=O)C1(CCc2ccccc2)CCN(Cc2cnc(N(C)C)s2)CC1	-1	4	-2	1	44	30
Cc1ccc(C)c(S(=O)(=O)N2CCC3(CC2)OCCN3S(=O)(=O)c2cccs2)c1	/	/	1	0	12	1
COc1ccc(OC)c(NC(=O)CCn2c(=S)[nH]c3ccccc3c2=O)c1	/	-3	-4	-1	2	5
CC(C)N1C(=O)S/C(=C/c2ccc(Sc3nc4ccccc4[nH]3)o2)C1=O	70*	42	12	-8	-19	-3
Cc1ccc2nccc(C(=O)N3CCCC(Nc4ccc(F)cc4)C3)c2c1 (centres undefined)	/	-1	9	-1	15	6
COc1ccc(C2NCCc3c2[nH]c2ccccc32)cc1CN1CCc2cc(OC)c(OC)cc2C1C (centres undefined)	-29	/	/	0	61*	/
Cn1nc(-c2ccccc2)cc1NC(=O)c1ccccc1	/	-5	11	-1	3	9
O=C(N/N=C/c1ccc(Cl)cc1Cl)Nc1ccccc1	59	3	30	-4	8	11

Compound activity as filed in PubChem.
